{"source": "ChEMBL document CHEMBL1150058", "about": "“Gigantetronenin and gigantrionenin: novel cytotoxic acetogenins from Goniothalamus giganteus” (J Nat Prod, 1992)", "key": {"[1]": {"assay": "Toxicity in brine shrimp", "format": "organism-based", "settings": "artemia, in vivo"}, "[2]": {"test_system": "HT-29", "assay": "Cytotoxicity against human HT-29 cells", "format": "functional", "settings": "read-out: ED50 (the source's name)", "procedure,_shortened": "(§1)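 Cultured human tumour lines (A-549 lung carcinoma, MCF-7 breast carcinoma, HT-29 colon adenocarcinoma) were tested at the Purdue Cell Culture Laboratory by standard protocols, with adriamycin as positive control.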"}, "[3]": {"test_system": "A549", "assay": "Cytotoxicity against human A549 cells", "format": "functional", "settings": "for EC50: Homo sapiens, A549, read-out: ED50 (the source's name)", "procedure,_shortened": "as §1"}, "[4]": {"test_system": "MCF7", "assay": "Cytotoxicity against human MCF7 cells", "format": "functional", "settings": "read-out: ED50 (the source's name)", "procedure,_shortened": "as §1"}}}
{"smiles": "CCCCCCCCCCCC[C@H](O)[C@@H]1CC[C@@H]([C@@H](O)CCCCCCC(O)CCCCC[C@@H](O)CC2=C[C@H](C)OC2=O)O1", "note": "(stereo not given in full) [ANNOMONTACIN]", "values": [{"measurement": "LC50", "setting": "[1]", "result": 12.5, "unit": "µg/mL"}]}
{"smiles": "CCCCCCCCCCCC[C@@H](OC(C)=O)[C@H]1CC[C@H]([C@@H](CCCCCC[C@H](CCCCC[C@H](CC2=C[C@H](C)OC2=O)OC(C)=O)OC(C)=O)OC(C)=O)O1", "values": [{"measurement": "EC50", "setting": "[2]", "result": 14.9, "unit": "µg/mL"}, {"measurement": "EC50", "setting": "[3]", "result": 0.17, "unit": "µg/mL"}, {"measurement": "EC50", "setting": "[4]", "result": 90.4, "unit": "µg/mL"}]}
{"smiles": "CCCCCCCCCCCC/C=C\\CC[C@@H](OC(C)=O)[C@@H](CC[C@H](OC(C)=O)[C@@H]1CC[C@@H](CCCCCCCC2=CC(C)OC2=O)O1)OC(C)=O", "note": "(stereo not given in full)", "values": [{"measurement": "EC50", "setting": "[2]", "result": 0.0667, "unit": "µg/mL"}, {"measurement": "EC50", "setting": "[3]", "result": 0.359, "unit": "µg/mL"}, {"measurement": "EC50", "setting": "[4]", "result": 24.9, "unit": "µg/mL"}]}
{"smiles": "CCCCCCCCCCCC/C=C\\CC[C@@H](O)[C@H](O)CC[C@H](O)[C@@H]1CC[C@@H](CCCCCCCC2=C[C@H](C)OC2=O)O1", "note": "[GIGANTRIONENIN]", "values": [{"measurement": "EC50", "setting": "[2]", "result": 0.00292, "unit": "µg/mL"}, {"measurement": "LC50", "setting": "[1]", "result": 13.9, "unit": "µg/mL"}, {"measurement": "EC50", "setting": "[3]", "result": 0.00394, "unit": "µg/mL"}, {"measurement": "EC50", "setting": "[4]", "result": 8.06, "unit": "µg/mL"}]}
{"smiles": "CCCCCCCCCCCCCCC(O)C(O)CC[C@H](O)[C@H]1CC[C@H](CCCCC[C@@H](O)CC2=C[C@H](C)OC2=O)O1", "note": "(stereo not given in full) [GIGANTETRONENIN]", "values": [{"measurement": "LC50", "setting": "[1]", "result": 9.4, "unit": "µg/mL"}, {"measurement": "EC50", "setting": "[3]", "result": 0.00471, "unit": "µg/mL"}]}
{"smiles": "COc1cccc2c1C(=O)c1c(O)c3c(c(O)c1C2=O)C[C@@](O)(C(=O)CO)C[C@@H]3O[C@H]1C[C@H](N)[C@H](O)[C@H](C)O1", "note": "[DOXORUBICIN]", "values": [{"measurement": "EC50", "setting": "[2]", "result": 0.00483, "unit": "µg/mL"}, {"measurement": "LC50", "setting": "[1]", "result": 8, "unit": "µg/mL"}, {"measurement": "ED50", "setting": "[3]", "result": 2.37, "unit": "×10⁻⁴ ug/ml"}, {"measurement": "EC50", "setting": "[4]", "result": 0.0108, "unit": "µg/mL"}]}
{"smiles": "CCCCCCCCCCCC/C=C\\CC[C@@H](OC(C)=O)[C@@H](CC[C@H](OC(C)=O)[C@@H]1CC[C@@H](CCCCCC(CC2=CC(C)OC2=O)OC(C)=O)O1)OC(C)=O", "note": "(stereo not given in full)", "values": [{"measurement": "EC50", "setting": "[2]", "result": 1.6, "unit": "µg/mL"}, {"measurement": "EC50", "setting": "[3]", "result": 0.96, "unit": "µg/mL"}, {"measurement": "EC50", "setting": "[4]", "result": 5.97, "unit": "µg/mL"}]}
